Results reported in ChEMBL document CHEMBL4311952, “Discovery and Development of a Series of Pyrazolo[3,4-d]pyridazinone Compounds as the Novel Covalent Fibroblast Growth Factor Receptor Inhibitors by the Rational Drug Design” (J Med Chem, 2019).
≈ marks a conversion by molar mass, not a printed value.

Tests used:
[1] = Kinetic solubility of the compound in pH 7.4 PBS by nephelometric method; format: physicochemical; conditions: read-out: Kinetic_solubility
[2] = Half life in mouse liver microsomes at 0.1 uM in presence of NADPH by LC-MS/MS analysis; format: ADME, Microsome; conditions: for half-life at 0.1 µM: liver microsomes
Summary of the method: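 Mouse liver microsomes at 0.33 mg/mL protein with 5 mM MgCl2, 0.1 μM compound, 1 mM NADPH, 0.1 M Tris/HCl pH 7.4, final DMSO 0.01%. Pre-warmed 10 min at 37 °C, started with NADPH. Sampled at 0, 7, 17, 30 and 60 min, quenched with methanol, analysed by LC-MS/MS in duplicate. T1/2 = -0.693/k from first-order consumption.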

[3] = Tmax in Sprague-Dawley rat at 10 mg/kg, iv by LC-MS/MS analysis; format: ADME, organism-based; conditions: in vivo
Summary of the method: (§1)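 SD rats dosed in 5% DMSO + 5% Tween-80 in 90% saline, IV 10 mg/kg, PO 20 mg/kg or IP 20 mg/kg; blood collected and centrifuged to plasma, which was deproteinized with methanol containing internal standard, diluted and re-centrifuged; concentrations by LC/MS/MS.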

[4] = Cmax in Sprague-Dawley rat at 10 mg/kg, iv by LC-MS/MS analysis; format: ADME, organism-based; set-up: dose 10 mg/kg, route intravenous; conditions: in vivo
Summary of the method: (§2)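 SD rats dosed IV 10 mg/kg, PO 20 mg/kg or IP 20 mg/kg in 5% DMSO + 5% Tween-80 in 90% saline. Blood collected after dosing and spun to plasma. Plasma deproteinized with methanol containing internal standard, centrifuged, diluted with methanol and spun again. Compound in supernatant quantified by LC/MS/MS.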

[5] = AUC (0 to t) in Sprague-Dawley rat at 10 mg/kg, iv by LC-MS/MS analysis; format: ADME, organism-based; conditions: in vivo; summary of the method: as §2
[6] = AUC (0 to infinity) in Sprague-Dawley rat at 10 mg/kg, iv by LC-MS/MS analysis; format: ADME, organism-based; set-up: dose 10 mg/kg, time infinity, route intravenous; conditions: in vivo; summary of the method: as §2
[7] = MRT in Sprague-Dawley rat at 10 mg/kg, iv by LC-MS/MS analysis; format: ADME, organism-based; conditions: in vivo; summary of the method: as §1
[8] = Half life in Sprague-Dawley rat at 10 mg/kg, iv by LC-MS/MS analysis; format: ADME, organism-based; conditions: in vivo; summary of the method: as §2
[9] = Clearance in Sprague-Dawley rat at 10 mg/kg, iv by LC-MS/MS analysis; format: ADME, organism-based; conditions: in vivo; summary of the method: as §2
[10] = Tmax in Sprague-Dawley rat at 20 mg/kg, po by LC-MS/MS analysis; format: ADME, organism-based; conditions: in vivo; summary of the method: as §1
[11] = Cmax in Sprague-Dawley rat at 20 mg/kg, po by LC-MS/MS analysis; format: ADME, organism-based; set-up: dose 20 mg/kg, route oral; conditions: in vivo; summary of the method: as §2
[12] = AUC (0 to t) in Sprague-Dawley rat at 20 mg/kg, po by LC-MS/MS analysis; format: ADME, organism-based; conditions: in vivo; summary of the method: as §2
[13] = AUC (0 to infinity) in Sprague-Dawley rat at 20 mg/kg, po by LC-MS/MS analysis; format: ADME, organism-based; set-up: dose 20 mg/kg, route oral, time infinity; conditions: in vivo; summary of the method: as §2
[14] = MRT in Sprague-Dawley rat at 20 mg/kg, po by LC-MS/MS analysis; format: ADME, organism-based; conditions: in vivo; summary of the method: as §1
[15] = Half life in Sprague-Dawley rat at 20 mg/kg, po by LC-MS/MS analysis; format: ADME, organism-based; conditions: in vivo; summary of the method: as §2
[16] = Oral bioavailability in Sprague-Dawley rat at 20 mg/kg by LC-MS/MS analysis; format: ADME, organism-based; conditions: in vivo; summary of the method: as §1
[17] = Stability in rat blood assessed as parent compound remaining at 5 uM measured after 5 hrs by LC-MS/MS analysis; format: ADME, tissue-based; conditions: read-out: Stability
Summary of the method: (§3)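 Compound at 5 μM in fresh rat blood at 37 °C; samples at 0, 0.5, 1.0, 2.0 and 5.0 h, stopped by methanol protein precipitation; percentage of residual parent measured by LC-MS/MS.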

[18] = Volume of distribution at steady state in Sprague-Dawley rat at 10 mg/kg, iv by LC-MS/MS analysis; format: ADME, organism-based; conditions: in vivo; summary of the method: as §1
[19] = Tmax in Sprague-Dawley rat at 20 mg/kg, ip by LC-MS/MS analysis; format: ADME, organism-based; conditions: in vivo; summary of the method: as §1
[20] = Cmax in Sprague-Dawley rat at 20 mg/kg, ip by LC-MS/MS analysis; format: ADME, organism-based; set-up: dose 20 mg/kg, route intraperitoneal; conditions: in vivo; summary of the method: as §2
[21] = AUC (0 to t) in Sprague-Dawley rat at 20 mg/kg, ip by LC-MS/MS analysis; format: ADME, organism-based; conditions: in vivo; summary of the method: as §2
[22] = AUC (0 to infinity) in Sprague-Dawley rat at 20 mg/kg, ip by LC-MS/MS analysis; format: ADME, organism-based; set-up: dose 20 mg/kg, time infinity, route intraperitoneal; conditions: in vivo; summary of the method: as §2
[23] = MRT in Sprague-Dawley rat at 20 mg/kg, ip by LC-MS/MS analysis; format: ADME, organism-based; conditions: in vivo; summary of the method: as §1
[24] = Half life in Sprague-Dawley rat at 20 mg/kg, ip by LC-MS/MS analysis; format: ADME, organism-based; conditions: in vivo; summary of the method: as §2
[25] = Drug metabolism in mouse liver microsomes at 3 uM measured after 180 mins by UPLC-UV/Q-TOF MS analysis; format: ADME, Microsome; conditions: 3 h
[26] = Drug metabolism in human liver microsomes assessed as oxidation at 3 uM measured after 180 mins by UPLC-UV/Q-TOF MS analysis; format: ADME, Microsome; conditions: 3 h
[27] = Drug metabolism in monkey liver microsomes assessed as oxidation at 3 uM measured after 180 mins by UPLC-UV/Q-TOF MS analysis; format: ADME, Macaca mulatta, Microsome; conditions: rhesus monkey, 3 h
[28] = Drug metabolism in dog liver microsomes assessed as oxidation at 3 uM measured after 180 mins by UPLC-UV/Q-TOF MS analysis; format: ADME, Canis lupus familiaris, Microsome; conditions: 3 h
[29] = Drug metabolism in rat liver microsomes assessed as oxidation at 3 uM measured after 180 mins by UPLC-UV/Q-TOF MS analysis; format: ADME, Microsome; conditions: 3 h
[30] = Drug metabolism in mouse liver microsomes assessed as oxidation at 3 uM measured after 180 mins by UPLC-UV/Q-TOF MS analysis; format: ADME, Microsome; conditions: 3 h
[31] = Drug metabolism in human liver microsomes assessed as amino demethylation at 3 uM measured after 180 mins by UPLC-UV/Q-TOF MS analysis; format: ADME, Microsome; conditions: 3 h
[32] = Drug metabolism in monkey liver microsomes assessed as amino demethylation at 3 uM measured after 180 mins by UPLC-UV/Q-TOF MS analysis; format: ADME, Macaca mulatta, Microsome; conditions: rhesus monkey, 3 h
[33] = Drug metabolism in dog liver microsomes assessed as amino demethylation at 3 uM measured after 180 mins by UPLC-UV/Q-TOF MS analysis; format: ADME, Canis lupus familiaris, Microsome; conditions: 3 h
[34] = Drug metabolism in rat liver microsomes assessed as amino demethylation at 3 uM measured after 180 mins by UPLC-UV/Q-TOF MS analysis; format: ADME, Microsome; conditions: 3 h
Summary of the method: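 Human, mouse, rat, dog or monkey liver fractions (1.0×10^6 cells/mL) in William's medium E (pH 7.4) with 3.0 μM substrate, 37 °C for 180 min. Stopped with equal volume ice-cold acetonitrile. Duplicates pooled per species, spun, dried under nitrogen, reconstituted in acetonitrile/water 10:90. Metabolites profiled by UPLC-UV/Q-TOF MS.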

[35] = Drug metabolism in mouse liver microsomes assessed as amino demethylation at 3 uM measured after 180 mins by UPLC-UV/Q-TOF MS analysis; format: ADME, Microsome; conditions: 3 h
[36] = Stability in rat blood at 5 uM measured after 5 hrs by LC-MS/MS analysis; format: ADME, tissue-based; summary of the method: as §3

CC(=O)c1ccccc1O
solubility kinetic [1]: 50 µM (≈ 6.81 µg/mL)

C=CC(=O)Nc1ccc(-n2nc3c(=O)[nH]nc(N)c3c2-c2oc3ccc(C)cc3c2C)cc1
solubility kinetic [1]: 20 µM (≈ 8.81 µg/mL)
half-life at 0.1 µM [2]: 0.517 h
Tmax [3]: 4.98 min
Cmax [4]: 1880 ng/mL
AUC(0-t) [5]: 1090 ng·h/mL
AUC(0-inf) [6]: 1270 ng·h/mL
MRT ([7]; Sprague-Dawley, read-out: MRT): 5.04 h
half-life [8]: 6.25 h
clearance ([9]; Sprague-Dawley): 143 mL/min/kg
Tmax [10]: 0.861 h
Cmax [11]: 12.9 ng/mL
AUC(0-t) [12]: 6.4 ng·h/mL
AUC(0-inf) [13]: 6.4 ng·h/mL
MRT [14]: 2.17 h
half-life [15]: 1.77 h
bioavailability [16]: 0.29%

Cc1ccc2oc(-c3c4c(N)n[nH]c(=O)c4nn3-c3ccc(NC(=O)/C=C/CN4CCOCC4)cc3)c(C)c2c1
solubility kinetic [1]: 50 µM (≈ 27 µg/mL)

Cc1c(-c2c3c(N)n[nH]c(=O)c3nn2-c2ccc(NC(=O)/C=C/CN(C)C)cc2)oc2ccc(Br)cc12
solubility kinetic [1]: 50 µM (≈ 28.1 µg/mL)

Cc1c(-c2c3c(N)n[nH]c(=O)c3nn2-c2ccc(NC(=O)/C=C/CN(C)C)cc2)oc2ccc(Cl)cc12
solubility kinetic [1]: 200 µM (≈ 104 µg/mL)
t1/2 ([2]; microsomes, 0.1 µM): 1.72 h
remaining at 5 h, 5 µM [17]: 20%
AUC(0-t) [5]: 4310 ng·h/mL
AUC(0-inf) [6]: 4410 ng·h/mL
MRT [7]: 1.64 h
half-life [8]: 8.55 h
CL [9]: 37.8 mL/min/kg
Vdss [18]: 28 L/kg
Tmax [10]: 0.5 h
Cmax [11]: 7.3 ng/mL
AUC(0-t) [12]: 32.6 ng·h/mL
AUC(0-inf) [13]: 51.5 ng·h/mL
MRT [14]: 7.33 h
half-life [15]: 21.6 h
bioavailability [16]: 0%
Tmax [19]: 0.5 h
Cmax [20]: 5040 ng/mL
AUC(0-t) [21]: 16800 ng·h/mL
AUC(0-inf) [22]: 17000 ng·h/mL
MRT [23]: 3.3 h
half-life [24]: 4.63 h
Drug metabolism [25]: 20%
Drug metabolism [26]: Metabolite_Detected
Drug metabolism [27]: Metabolite_Detected
Drug metabolism [28]: Metabolite_Detected
Drug metabolism [29]: Metabolite_Detected
Drug metabolism [30]: Metabolite_Detected
Drug metabolism [31]: Metabolite_Detected
Drug metabolism [32]: Metabolite_Detected
Drug metabolism [33]: Metabolite_Detected
Drug metabolism [34]: Metabolite_Detected
Drug metabolism [35]: Metabolite_Detected

Cc1ccc2oc(-c3c4c(N)n[nH]c(=O)c4nn3-c3ccc(NC(=O)/C=C/CN(C)C)cc3)c(C)c2c1
solubility kinetic [1]: 50 µM (≈ 24.9 µg/mL)
half-life at 0.1 µM [2]: 1.05 h
Stability [36]: Stable

C=CC(=O)Nc1ccc(-n2nc3c(=O)[nH]nc(N)c3c2-c2oc3ccc(Cl)cc3c2C)cc1
solubility kinetic [1]: 20 µM (≈ 9.22 µg/mL)
half-life at 0.1 µM [2]: 0.483 h

CC(=O)c1cc(Br)ccc1O
solubility kinetic [1]: 50 µM (≈ 10.8 µg/mL)
